Screening results as filed in PubChem.
KCNK3 block = human KCNK3 channel inhibition, primary screen. O14649. CHO-KCNK3 thallium flux, FluxOR fluorescence; stronger effect = lower value. B-score at 10 µM. 340,000 compounds, 0.84% hits. AID 602410;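 active = B-score under library mean minus 4 SD, starting fluorescence ratio at most library mean plus 5 SD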;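 note: more negative B-score means stronger inhibition of thallium flux through KCNK3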
KCNQ1 inh = inhibitors of human KCNQ1 potassium channel; P51787; CHO-K1 KCNQ1, FluxOR thallium flux fluorescence; stronger effect = higher value; B-score at 10 µM; 310,000 compounds, 1.3% hits; AID 2642;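 active = compounds whose thallium flux B-score, printed positive for inhibition, exceeds three library SD while starting fluorescence stays within three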;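 note: channel opened by potassium depolarization with thallium stimulus after 20 min compound exposure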
hERG protect = hERG (human) protection from proarrhythmic block | Q12809 | CHO-hERG, FluxOR thallium flux, dofetilide IC70 present | activation (rescue from dofetilide block), less the hit threshold, % at 10 µM | 310,000 compounds, 0.51% hits | AID 1511;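 active = activation above the mean of controls blocked by dofetilide plus 5 SD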;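 note: thallium influx through hERG after potassium depolarization seen as dye fluorescence rise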
KCNK9 block = inhibitors of human KCNK9 two-pore domain potassium channel; HEK293 KCNK9, FluxOR thallium flux fluorescence; stronger effect = lower value; B-score at 10 µM; 310,000 compounds, 1.2% hits; AID 488922;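 active = ratio B-score over 3 SD below the library mean, with starting fluorescence within 5 SD of its mean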;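 note: negative B-score means less thallium flux so channel inhibition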
KCNQ1 pot = potentiators or activators of human KCNQ1 potassium channel | P51787 | CHO-K1 KCNQ1, thallium flux FluxOR fluorescence; stronger effect = higher value | B-score at 10 µM | 310,000 compounds, 0.35% hits | AID 2648;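 active = fluorescence ratio B-score, a plate-corrected score, at least three library SD, with initial intensity B-score within 5 SD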
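assay system = CHO-K1 cells stably expressing KCNQ1 | medium = assay buffer, equal DMSO in all wells | timing = 37 °C overnight plating, 90-min dark dye load, 20-min compound pretreatment | measured by = kinetic FluxOR thallium fluorescence, 10-s 1-Hz baseline, 110-s post-stimulus read | measure = fluorescence change relative to baseline, converted to B score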
Numbers without * were called inactive; i = inactive; · = no result given. Shown are actives, neighbours in structure and some others; about 3.1% of the full set was active somewhere.

SMILES	KCNK3 block	KCNQ1 inh	hERG protect	KCNK9 block	KCNQ1 pot
CN1CCN(C(=O)c2cc3ccccc3cc2O)CC1	i	·	·	·	·
OCCOCCN1CCN(C2=Nc3ccccc3Sc3ccccc32)CC1	i	i	·	i	i
CCC/C=C(\CCC)C(NS(=O)(=O)c1cccc2cccnc12)c1ccc(C(=O)OC)cc1 (stereo not drawn)	·	6*	-12	i	i
O=S(=O)(CS(=O)(=O)c1ccc(Cl)cc1)c1ccc(Cl)cc1	i	i	-6	i	i
Cc1ccc(C)c(OCc2cc(C(=O)N3C[C@@H](C)O[C@@H](C)C3)no2)c1	i	i	-11	i	i
CCn1c(C)nc2cc(C(=O)NNC(=S)NC(=O)c3ccc(OC)cc3)ccc21	i	i	-5	i	i
O=[N+]([O-])c1cc(CN2CCCC2)c2cccnc2c1O	i	·	·	·	·
O=C(Oc1c(Br)cc(C(=S)N2CCOCC2)cc1Br)c1ccc(Cl)cc1	i	i	2	i	i
O=C(Nc1ccc(NC(=O)c2cccs2)cc1)c1cccs1	i	i	-5	i	i
CCOC(=O)C1=C(C)N=c2s/c(=C\c3ccncc3)c(=O)n2C1c1ccc2c(c1)OCO2 (stereo not drawn)	i	8*	-14	i	i
CC(=O)c1ccccc1OC(=O)CCN1C(=O)c2ccccc2C1=O	i	i	-5	i	i
COc1ccc(CN2[C@@H](CC(=O)O)c3ccccc3S2(=O)=O)cc1	i	i	6.7*	i	i
CC(NC(=S)NC(=O)c1ccccc1Br)c1ccccc1 (stereo not drawn)	i	i	0	i	8*
CCOC(=O)C1C(=O)C=C(Nc2ccccc2F)CC1c1ccccc1 (stereo not drawn)	i	i	-2	i	i
CSc1ccccc1NC(=O)CN1CCN(S(=O)(=O)c2ccccc2[N+](=O)[O-])CC1	i	·	·	·	·
C=CCN1C(=O)CSc2ccc(C(=O)NCc3ccco3)cc21	i	i	-19	i	i
O=[N+]([O-])c1ccc(O)c(-c2cc(C(F)(F)F)nc(-c3ccccc3)n2)c1	i	7*	-16	i	i
N#CC1(NC(=O)COc2ccccc2[N+](=O)[O-])CCCCC1	i	i	-7	i	i
CCOC(=O)C1=NN(C(=O)Cc2ccccc2)C(O)(c2ccc(Cl)cc2)C1 (stereo not drawn)	i	i	-6	i	i
Cc1cccc(N2CCN(C(=O)C3CCC(CNS(=O)(=O)c4cccs4)CC3)CC2)c1C (stereo not drawn)	i	i	-14	i	i
CC(=O)Nc1cccc(C(=O)OC(C(=O)c2ccc(C)cc2)c2ccccc2)c1 (stereo not drawn)	i	i	-13	i	i
CC(=O)n1cc(CO)c2ccccc21	i	i	-9	i	i
CCC(C)Sc1cc(-c2nc3ccccn3c2NC2CCCCC2)ccc1OC (stereo not drawn)	i	8*	-12	i	i
O=C(Nc1nnc(-c2ccccc2)o1)c1ccc(Cl)cc1	i	i	0	i	11*
O=C(Cn1cnc2ccccc21)c1ccccc1	i	i	5.0*	i	i
SMILES	KCNK3 block	KCNQ1 inh	hERG protect	KCNK9 block	KCNQ1 pot
CC(CC12CC3CC(CC(C3)C1)C2)NCc1ccccc1O (stereo not drawn)	i	6*	-13	i	i
CN(C)c1cccc(C(=O)N2CCCC(C(=O)c3cc(F)ccc3F)C2)c1 (stereo not drawn)	i	i	-18	i	38*
Cn1c(=S)[nH]c2sc3c(c2c1=O)CCC(C(C)(C)C)C3 (stereo not drawn)	i	i	57*	i	80*
CC(=O)Oc1c(-c2ccco2)oc2ccccc2c1=O	i	i	0	i	8*
COc1ccc(OC)c(NC(=S)N2CCN(C/C=C/c3ccccc3)CC2)c1	i	i	49*	i	i
COc1ccc(Br)cc1CSC(=N)N	i	i	-9	i	i
Cn1c(=S)[nH]c2scc(-c3cccs3)c2c1=O	i	i	58*	i	66*
CC1Oc2ccccc2N(CC(=O)N2CCCCCC2)C1=O (stereo not drawn)	i	i	2	i	22*
N#C/C(=C\c1ccc(O)c(Br)c1)C(=O)N1CCCCC1	i	i	-2	i	i
COc1ccc(-n2c(C)nn(CCOc3ccccc3)c2=O)cc1	i	i	-5	i	i
CC1=C(C(=O)OC2CCCC2)C(c2ccc(C)o2)C2=C(CC(c3cccs3)CC2=O)N1 (stereo not drawn)	i	8*	-10	i	i
Oc1[nH]c2ccccc2c1N=NC(=S)NCC1CCCO1 (stereo not drawn)	i	i	-6	i	i
O=C(Cn1cc(Cl)c([N+](=O)[O-])n1)NCCC1=CCCCC1	i	i	2	i	i
COc1ccc(N2CCN(C3CCCN(Cc4ccc(F)cc4Cl)C3)CC2)cc1 (stereo not drawn)	i	i	-13	i	i
O=C(Nc1ccc(Oc2ccc(NC(=O)Nc3ccc([N+](=O)[O-])cc3)cc2)cc1)Nc1ccc([N+](=O)[O-])cc1	i	8*	-18	i	i
COc1ccccc1N1C(=O)S/C(=C\c2ccc(C)s2)C1=O	i	i	4.8*	i	i
CN1CCS/C1=C\C=C1/SC(=S)N(CC(=O)O)C1=O	i	11*	-30	i	i
CCn1cc(C(=O)NCC(OC)OC)c(=O)c2cc(S(=O)(=O)N3CCC(C)CC3)ccc21	i	6*	-10	i	i
CCOC(=O)c1ccccc1NC(=O)c1cccc([N+](=O)[O-])c1	i	i	-4	i	i
COc1ccc(NC(=S)NCCC(c2ccccc2)c2ccccc2)c(OC)c1	i	i	-11	i	29*
Cc1ccc(C(=O)C(c2ccccc2)N2Cc3ccccc3C2=N)cc1 (stereo not drawn)	i	11*	-17	i	i
Cc1ccc(CN2CCN(/N=C/c3ccc(O)c(O)c3)CC2)cc1	i	i	7.1*	i	i
COc1cccc(C(=O)NC(=S)Nc2ccc(Cl)cc2C(=O)O)c1	i	i	-5	i	i
CCOC(=O)/C(C#N)=C/c1c(N2CCN(c3cccc(Cl)c3)CC2)nc2c(C)cccn2c1=O	i	6*	-11	i	i
S=c1nc(COc2ccccc2)[nH]c2ccccc12	i	i	76*	i	92*
CCn1c(SCC(=O)Nc2nncs2)nnc1C(C)NC(=O)c1ccccc1Br (stereo not drawn)	i	i	-9	i	i
S=C(NCCSCc1c(Cl)cccc1Cl)Nc1ccccc1	i	i	-8	i	i
O=C(NC(=S)Nc1nc2ccccc2s1)c1cccs1	i	i	52*	i	54*
